Shown are actives, neighbours in structure and some others; about 5% of the full set was active somewhere.
CSC inhib: cancer stem cell inhibition; 300,000 tested, 1.1% active; cancer stem cell-like cells viability, luminescence; inhibition, % at 7.5 µM; in the data active = inhibition above about 75%; inconclusive = no clear call, values can overlap the other calls; tested in HMLE shEcad cells
Beta apoptosis: beta cell apoptosis inhibition; INS-1E cytokine-induced death, ATP luminescence, 48 h; percent of positive-control rescue, neutral wells zero; protection from apoptosis, % (no concentration beside the values); AID 435005; 300,000 tested, 0.8% active;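 active = Every replicate reaches about 75%, or at least half do and their mean reaches it too, limit read from the data; inconclusive = At least half of replicates reach the limit but their mean does not; inactive = Under half of replicates reach the limit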;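 note: 0% = cytokine-treated negative control wells and 100% = positive control rescue; higher means more ATP so stronger rescue from cytokine killing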
CHOP UPR activ: activators of apoptotic arm of unfolded protein response (CHOP); 330,000 tested, 0.34% active; CHO-CHOP luciferase reporter, UPR activation, luminescence; percent of tunicamycin response over DMSO baseline; activation, % at 10 µM;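 active = at 10 µM dose, activation of 40% or more, normalized to positive control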;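 note: 100% = tunicamycin at 10 µg/mL and 0% = DMSO alone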
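System: CHO-CHOP luciferase reporter cell line | Buffer or medium: F12 medium containing 10% fetal bovine serum | Doses: One dose, 10 µM in 0.5% DMSO | Times: 6 h compound exposure at 37 °C after overnight seeding | Signal: Luciferase luminescence | Read-out: % activation vs tunicamycin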
T cruzi inh: blocks replication of Trypanosoma cruzi; T. cruzi beta-gal in NIH3T3, luminescence, 90 h; inhibition, % (concentration not given with the values); 300,000 tested, 1.4% active; AID 1885;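 active = mean inhibition across valid replicates above about 55%, limit read from the data; inconclusive = mean below that limit but half or more replicates reach it; inactive = mean below it, under half of replicates reach it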;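 note: signal also drops with host cell toxicity which is not excluded here; 0% = plate median of DMSO wells and 100% = zero luminescence signal; higher percent means less beta-gal luminescence so fewer parasites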
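compound dosing = single 50 nL compound addition per well in DMSO | material = NIH/3T3 host cells with β-galactosidase reporter T. cruzi | input = 5,000 host fibroblasts per well | timing = ≥90 h infection period, 3 h prior cell attachment | read-out basis = percent inhibition of parasite-derived β-gal signal | detection = GalScreen β-gal luminescence, detergent lysis, 60 min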
XBP1 UPR activ: adaptive UPR (XBP1) activation | CHO-XBP1 luciferase reporter, IRE1-XBP1 UPR activation, luminescence; percent of tunicamycin response, DMSO as zero | activation, % at 20 µM | 330,000 tested, 0.33% active | AID 463104;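 active = versus positive control, 20 µM dose yields 30% or more activation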;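 note: 100% = tunicamycin at 10 µg/mL and 0% = DMSO only wells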
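Test system: CHO-XBP1 luciferase reporter cells | Buffer or medium: Serum-containing F12 medium, 10% FBS | Schedule: 6 h compound exposure at 37 °C, 5% CO2 | Detection: Steady-Glo luciferase glow luminescence, 10 min after reagent addition | Read-out basis: Activation, % of tunicamycin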
Mdm2-MdmX inh: inhibitors of human Mdm2/MdmX interaction; O15151+Q00987; SaOS-2 split-luciferase Mdm2/MdmX complementation, luminescence; inhibition, % at 8 µM; 330,000 tested, 3% active; AID 485346;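 active = inhibition of at least 50% at 8 µM in the primary screen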
Mdm2 MdmX conf: human Mdm2/MdmX binding inhibition, confirmed | AID 489028 | inhibition, % at 8 µM | luminescent assay | shares compounds with Mdm2-MdmX inh | 10,000 tested, 55% active; in the data active = inhibition above about 40%
Full FLuc ctr: counter-screen for Mdm2/MdmX inhibitors: full-length luciferase; inhibition, % at 8 µM; SaOS-2 full-length luciferase counterscreen, luminescence; AID 504607; 6,200 tested, 77% active; shares compounds with Mdm2-MdmX inh;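 active = mean inhibition at 8 µM reaching about 37%, which flags the compound as non-specific, limit read from the data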;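 note: p53-null SaOS-2 cells with luciferase driven by a doxycycline-inducible promoter; compound on cells about two nights before reading with doxycycline added after day one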
* marks the source's active call; other numbers are inactive results; ? = inconclusive; . = not tested or not shown.

SMILES	CSC inhib	Beta apoptosis	CHOP UPR activ	T cruzi inh	XBP1 UPR activ	Mdm2-MdmX inh	Mdm2 MdmX conf	Full FLuc ctr
O=C1c2ccccc2-c2onc3c(N4CCN(CCO)CC4)cc(N4CCN(C(=O)c5ccco5)CC4)c1c23	17	13	-1	32	-6	41	.	.
Cc1cccc(NC(c2ccc(C)s2)c2ccc3ccc(C)nc3c2O)n1 (stereo not drawn)	.	.	93*	?	2	98*	61*	24
CCOC(=O)c1c(NC(=O)c2cccs2)sc2c1CCN(C(=O)OCC)C2	40	14	2	41	1	65*	36	.
Cc1cccc([C@@H]2[C@@H]3C(=O)N(Cc4ccccc4)C(=O)[C@@H]3[C@]3(Cc4ccccc4)C(=O)N(c4ccc(C(F)(F)F)cc4)C(=O)N23)c1	11	10	2	21	-1	99*	100*	49*
COc1cc(/C=N/O)cc(Br)c1OC	-12	0	-3	-2	4	19	.	.
COc1cc(C(C[N+](=O)[O-])c2c(N)n(C)c(=O)n(C)c2=O)ccc1O (stereo not drawn)	-2	3	3	-13	4	5	.	.
COc1ccc(-c2csc(NC(=O)C3CCN(c4ncnc5sc(C)c(C)c45)CC3)n2)cc1OC	27	112*	5	57*	5	68*	68*	45*
CC(=O)C(C(C)=O)C(c1ccccc1)c1nc2ccccc2[nH]c1=O (stereo not drawn)	-1	6	-1	-5	3	13	.	.
CCOC(=O)C1=C(C)Nc2nnnn2C1c1ccccc1Cl (stereo not drawn)	-10	1	0	.	0	-15	.	.
C[C@@H]1CN([C@H](C)CO)C(=O)c2cc(NC(=O)C3CCCCC3)ccc2O[C@@H]1CN(C)Cc1ccc(C(F)(F)F)cc1	-3	8	-1	.	2	33	.	.
O=C(CNC(=O)C12CC3CC(CC(C3)C1)C2)NCc1ccccc1	0	3	0	19	-4	0	.	.
COc1ccc2c3c(cccc13)C(=O)CC2	36	-20	.	5	.	.	.	.
COc1cc(Cl)c(C)cc1NCC(=O)Nc1cccc(S(=O)(=O)N2CCCC2)c1	.	-2	-1	.	-3	51*	14	.
COc1cc(-c2nnc(COc3ccc4cc(Br)ccc4c3)o2)cc(OC)c1OC	19	.	1	-9	3	60*	8	.
Cc1cc(=O)oc2cc(NC(=O)c3cc4ccccc4o3)ccc12	-4	4	3	-4	-1	16	.	.
O=C(Nc1ccc(Cl)cc1)OCc1cn(-c2ccccc2)nn1	23	-2	0	11	-2	1	.	.
COc1ccc(Br)cc1/C=N/n1c(COc2ccccc2)n[nH]c1=S	.	.	1	-8	0	21	.	.
COc1ccccc1-c1sc2ccccc2c1-c1ccc(OCCN2CCCCC2)cc1	.	.	5	.	6	67*	44*	55*
C#CCOCCOCCOCCNc1nc(N2CCN(C(=O)CCCCCCCCCCNC(=O)Cn3cc(C[C@@H](C)O)nn3)CC2)nc(N2CCN(C(=O)CCCCCCCCCCNC(=O)[C@@H]([C@H](C)CC)n3cc(CCCCCN)nn3)CC2)n1	124*	84*	-2	.	1	98*	77*	27
COc1cccc(NS(=O)(=O)c2ccc(-n3cccn3)cc2)c1	-10	5	1	11	-4	15	.	.
COc1cccc(NC(=O)COC(=O)c2c3c(nc4ccccc24)CCC(C)C3)c1 (stereo not drawn)	19	1	5	73*	7	79*	64*	64*
CCc1ccc(NC(=O)c2ccc(NC3=NC4CS(=O)(=O)CC4S3)cc2)cc1 (stereo not drawn)	-2	2	2	-12	-2	21	.	.
O=S(=O)(CCSc1nc2ccccc2o1)c1nc2ccccc2s1	46	-3	23	-14	26	83*	72*	36
CCN(C(=O)c1ccc2c(Cl)c3c(nc2c1)CCC3)c1ccc(C)c(C)c1	.	11	-2	28	-2	53*	43*	82*
COCCNC(=S)NCc1ccc2[nH]c3c(c2c1)CCCC3	-1	.	1	-4	4	-12	.	.
SMILES	CSC inhib	Beta apoptosis	CHOP UPR activ	T cruzi inh	XBP1 UPR activ	Mdm2-MdmX inh	Mdm2 MdmX conf	Full FLuc ctr
COc1ccc(N=C2S/C(=C\c3ccc(Cl)c([N+](=O)[O-])c3)C(=O)N2CCN(C)C)cc1	105*	0	26	65*	27	100*	67*	14
Cc1[nH]n(-c2ccccc2)c(=O)c1N=Nc1ccccc1C(=O)O	5	-5	7	12	-2	-27	.	.
O=C(Nc1cccc(NC(=O)C2CCCO2)c1)c1ccco1 (stereo not drawn)	22	-10	-2	-14	0	-14	.	.
Cc1nonc1NC(=O)CSc1nc(C2CCCCC2)nc2ccccc12	22	-4	0	12	-3	40	.	.
CCCNS(=O)(=O)c1cccc(C(=O)OCc2cc(=O)oc3cc(OC)ccc23)c1	22	21	8	8	28	70*	56*	66*
CCCOC(=O)C(=O)NNc1ccccc1	?	-1	-2	49	-2	27	.	.
CCS(=O)(=O)N1CCC(NC(=O)C(Cc2cc(OC)ccc2OC)NC(C)=O)CC1 (stereo not drawn)	-1	-5	0	-5	-3	14	.	.
Cc1ccccc1SCCNC(=O)c1ccccc1Br	.	5	5	-9	0	-17	.	.
O=C(Nc1cccc(S(=O)(=O)N2CCCCC2)c1)Nc1ccc(Cl)cc1Cl	65	29	2	45	9	88*	40	.
Cc1cc(C(=O)Cn2nnc3ccccc3c2=O)c(C)n1Cc1cccs1	0	21	1	21	-3	37	.	.
COc1ccc(-c2cc(-c3cccnc3)c(C#N)c(N)n2)cc1	8	-1	16	0	10	73*	9	.
Cc1c(N=C2N=C(NC(=O)Nc3ccc(Cl)cc3)c3ccccc32)c(=O)n(-c2ccccc2)n1C	.	7	3	0	25	58*	25	.
CC(=O)Nc1cccc(C(=O)/C=C/c2ccc(C)cc2)c1	0	-6	5	-4	17	57*	52*	54*
O=[N+]([O-])c1cc(F)c2cccnc2c1O	15	0	0	-45	-1	40	.	.
O=C1[C@@H]2Cc3c([nH]c4ccccc34)C(c3cccc(Br)c3)N2C(=O)CN1C1CCN(Cc2ccccc2)CC1 (stereo partly drawn)	82*	23	25	65*	4	88*	39	73*

Bioassay records from PubChem BioAssay.
